Laboratory results from ChEMBL document CHEMBL1944533, “Synthesis and evaluation of anti-tubercular and antibacterial activities of new 4-(2,6-dichlorobenzyloxy)phenyl thiazole, oxazole and imidazole derivatives. Part 2” (2012).
≈ marks a conversion by molar mass, not a printed value.

Experiments:
Format in all cases: functional
[1] = system: Mycobacterium tuberculosis; assay: Antitubercular activity against Mycobacterium tuberculosis H37Rv after 16 to 24 hrs by microplate alamar blue assay
Outline: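 DMSO stocks (12.8 mM) two-fold diluted in Middlebrook 7H12 medium (7H9 with casitone, palmitic acid, BSA, catalase); final concentrations 128 down to 0.5. H37Rv inoculum 2 × 10⁵ cfu/mL added, 37 °C for 7 days, then Tween 80 plus Alamar Blue, further 16–24 h. Fluorescence ex 530/em 590 nm; MIC = lowest concentration giving ≥90% fluorescence reduction versus replicate bacteria-only controls.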

Streptococcus pneumoniae [2] = assay: Antibacterial activity against Streptococcus pneumoniae clinical isolate after 16 to 20 hrs by two fold agar dilution method
Outline: (§1)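 Two-fold dilutions of test compounds and reference antibiotics made in molten Mueller-Hinton agar held at 37 °C, final range […]; drug-free medium as control. Plates spot-inoculated with culture containing 10⁴ CFU/mL of each clinical isolate, incubated at 37 °C; MIC read as lowest inhibiting concentration.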

Escherichia coli = assay: Antibacterial activity against Escherichia coli clinical isolate after 16 to 20 hrs by two fold agar dilution method; outline: as §1
Streptococcus pneumoniae [3] = assay: Antibacterial activity against pencillin-resistant Streptococcus pneumoniae after 16 to 20 hrs by two fold agar dilution method; outline: as §1
Staphylococcus aureus = assay: Antibacterial activity against Staphylococcus aureus clinical isolate after 16 to 20 hrs by two fold agar dilution method; outline: as §1

Compound | MIC [1] [µM] | MIC (Streptococcus pneumoniae [2]) [µM] | MIC (Escherichia coli) [µM] | MIC (Streptococcus pneumoniae [3]) [µM] | MIC (Staphylococcus aureus) [µM]
O=[N+]([O-])c1cn2c(n1)OC[C@@H](OCc1ccc(OC(F)(F)F)cc1)C2 [PRETOMANID] | 0.44 (≈ 0.158 µg/mL) |  |  |  | 
COc1c(N2C[C@@H]3CCCN[C@@H]3C2)c(F)cc2c(=O)c(C(=O)O)cn(C3CC3)c12 [MOXIFLOXACIN] | 0.5 (≈ 0.201 µg/mL) |  |  |  | 
CCCC(=O)Nc1nc(-c2ccc(OCc3c(Cl)cccc3Cl)cc2)c(C(=O)O)s1 | > 128 | ≤ 0.134 | > 128 | > 128 | > 128
CCOC(=O)c1ncn(-c2ccc(OCc3c(Cl)cccc3Cl)cc2)c1NC(=O)c1ccc(Cl)cc1 | > 128 |  |  |  | 
CCOC(=O)c1nc(-c2ccc(OCc3c(Cl)cccc3Cl)cc2)oc1NC(=O)c1ccc(Cl)cc1 | > 128 |  |  |  | 
O=C(Nc1nc(-c2ccc(OCc3c(Cl)cccc3Cl)cc2)c(C(=O)O)s1)c1ccc(Cl)cc1 | > 128 | ≤ 0.117 | > 128 | > 128 | > 128
O=C(Nc1nc(-c2ccc(OCc3c(Cl)cccc3Cl)cc2)c(C(=O)O)s1)c1ccccc1 | > 128 | ≤ 0.125 | > 128 | > 128 | > 128
C=CC(=O)Nc1nc(-c2ccc(OCc3c(Cl)cccc3Cl)cc2)c(C(=O)OCC)s1 | 7.2 (≈ 3.44 µg/mL) | ≤ 0.131 | > 128 | > 128 | > 128
O=C(Nc1c(C(=O)O)ncn1-c1ccc(OCc2c(Cl)cccc2Cl)cc1)c1ccc(Cl)cc1 | > 128 |  |  |  | 
CCCC(=O)Nc1nc(-c2ccc(OCc3c(Cl)cccc3Cl)cc2)c(C(=O)OCC)s1 | 60.8 (≈ 30 µg/mL) | ≤ 0.127 | > 128 | > 128 | > 128
CCOC(=O)c1sc(NC(=O)c2ccccc2)nc1-c1ccc(OCc2c(Cl)cccc2Cl)cc1 | 61.2 (≈ 32.3 µg/mL) | ≤ 0.119 | > 128 | > 128 | > 128
GENTAMICIN |  | 6.9 | 0.43 | 6.9 | 6.9
O=C(Nc1nc(-c2ccc(OCc3c(Cl)cccc3Cl)cc2)c(C(=O)O)s1)c1ccc(Cl)cc1Cl | 45.5 (≈ 25.9 µg/mL) | > 128 | > 128 | > 128 | > 128
NNC(=O)c1ccncc1 [ISONIAZID] | 0.81 (≈ 0.111 µg/mL) |  |  |  | 
CCOC(=O)c1sc(NC(=O)c2ccc(Cl)cc2)nc1-c1ccc(OCc2c(Cl)cccc2Cl)cc1 | 1 (≈ 0.562 µg/mL) | 7.12 (≈ 4 µg/mL) | > 128 | > 128 | > 128
CCOC(=O)c1sc(NC(=O)c2ccc(Cl)cc2Cl)nc1-c1ccc(OCc2c(Cl)cccc2Cl)cc1 | 25.4 (≈ 15.1 µg/mL) | > 128 | > 128 | > 128 | > 128
CCOC(=O)c1sc(NC(=O)c2ccc(OC)cc2)nc1-c1ccc(OCc2c(Cl)cccc2Cl)cc1 | 7.6 (≈ 4.24 µg/mL) | ≤ 0.112 | > 128 | > 128 | > 128
O=C(Nc1oc(-c2ccc(OCc3c(Cl)cccc3Cl)cc2)nc1C(=O)O)c1ccc(Cl)cc1 | > 128 |  |  |  | 
CC1(C)S[C@@H]2[C@H](NC(=O)[C@H](N)c3ccccc3)C(=O)N2[C@H]1C(=O)O [AMPICILLIN] |  | 0.168 (≈ 0.0587 µg/mL) | 10.8 (≈ 3.77 µg/mL) | 10.8 (≈ 3.77 µg/mL) | 2.7 (≈ 0.943 µg/mL)
COc1ccc(C(=O)Nc2nc(-c3ccc(OCc4c(Cl)cccc4Cl)cc3)c(C(=O)O)s2)cc1 | > 128 | ≤ 0.118 | > 128 | > 128 | > 128
